# Hits are enriched below; roughly 2.5% of the tested compounds scored in any of these assays.
# MC4R ag barr: human MC4R agonism via beta-arrestin; U2OS MC4R beta-arrestin complementation, luminescence; percent of melanotan II response, DMSO zero; activation, % at 8.9 µM; 360,000 compounds, 0.98% hits; AID 540308;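 active means activation above a per-plate cutoff, the mean activation of sample wells on that plate plus 3 SD, cut at about 8% in these data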
# Target sequence (P32245 whole entry, looked up): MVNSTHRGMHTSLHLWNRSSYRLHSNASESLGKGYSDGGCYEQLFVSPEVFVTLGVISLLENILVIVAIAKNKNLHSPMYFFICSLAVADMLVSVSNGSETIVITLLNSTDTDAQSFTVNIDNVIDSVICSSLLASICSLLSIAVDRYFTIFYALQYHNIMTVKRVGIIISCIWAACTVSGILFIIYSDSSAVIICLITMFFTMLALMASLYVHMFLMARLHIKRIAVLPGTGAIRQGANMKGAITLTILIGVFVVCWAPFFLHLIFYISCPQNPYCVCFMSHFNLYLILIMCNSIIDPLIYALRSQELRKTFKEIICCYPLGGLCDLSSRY
# A1 inh: inhibitors of the anti-apoptotic protein A1, read as caspase activation; caspase activation, % (concentration not given with the values); MEF A1-2A-BIM cells, Caspase-Glo 3/7 luminescence, 3 h; percent of clofoctol response, vehicle zero; 330,000 compounds, 0.066% hits; AID 2462;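 active means over half of replicate activation scores above 10%, or exactly half above 10 with the replicate mean above 10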
# NALP1 yeast inh: NALP1 inhibition. 280,000 compounds, 0.61% hits. inhibition, % at 10 µM. S. cerevisiae NALP1/ASC/caspase-1 growth, X-gal OD620, 72 h. AID 2071; in the data active means inhibition mostly above about 24%, no sharp cut-off; inactive means mostly below about 32%
# NLRP3 yeast inh: NALP3 inhibition in yeast; Yeast reconstituted NLRP3/ASC/caspase-1, beta-gal luminescence, 24 h; AID 2825; 330,000 compounds, 0.39% hits; inhibition, % at 10 µM;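 active means inhibition of 50% or more; inactive means inhibition below 50%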;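 further: plate controls were induced DMSO wells for no effect and uninduced yeast grown without galactose for full effect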
# MC4R antagonist: human MC4R antagonism in cAMP assay; inhibition, % at 6.5 µM; P32245; MC4R-expressing cells, MTII-stimulated cAMP, LANCE TR-FRET; 360,000 compounds, 0.48% hits; AID 540295;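 active means inhibition above its plate's cutoff, the mean of tested wells on that plate plus 3 SD, cut at about 29% in these data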;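 further: 0% = Melanotan II alone and 100% = Melanotan II plus saturating MCL0020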
#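 system = U2OS cells with stable human MC4R expression | also added = Melanotan II challenge after compound preincubation | dosing = one concentration, 6.5 µM nominal | incubation = compound 30 min, challenge 1 h, detection 1 h | measured by = TR-FRET with Eu-cAMP and labeled anti-cAMP, 671 nm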
# Tb MetRS inh: blocks T. brucei methionyl-tRNA synthetase activity; inhibition, % at 11.9 µM; 360,000 compounds, 0.4% hits; purified T. brucei MetRS, ATP depletion, Kinase-Glo luminescence;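 active means inhibition above a per-plate cutoff of the control wells' mean inhibition plus 3 SD, cut at about 5.5% in these data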;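 further: 0% = DMSO wells median and 100% = median of wells with control inhibitor compound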
#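 Material – parasite MetRS enzyme · Medium – HEPES-MgCl2-KCl buffer plus DTT, spermine, BSA, pyrophosphatase · Reagent – ATP, methionine and E. coli bulk tRNA substrates · Times – 15 min enzyme-compound preincubation, 2 h reaction, 10 min detection, 25 °C · Measured by – luminescence of leftover ATP · Evaluation – percent inhibition relative to median high and low control wells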
# MC4R barr conf: human MC4R beta-arrestin agonism confirmation | shares compounds with MC4R ag barr | U2OS MC4R beta-arrestin recruitment, luminescence; scaled DMSO 0%, Melanotan II 100% | activation, % at 8.9 µM | 2,400 compounds, 31% hits | AID 602192;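 active means mean activation across replicates above the hit cutoff set in the earlier primary screen, cut at about 8% in these data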
# MOR DOR agonist: counter-screen for MC4R agonists: agonists of mu-delta opioid heterodimer | U2OS PathHunter beta-arrestin, beta-gal luminescence; percent of deltorphin B response, DMSO zero | shares compounds with MC4R ag barr | 2,400 compounds, 5.8% hits | activation, % at 9.2 µM;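 active means mean activation across replicates exceeds the hit threshold derived in the earlier primary screen, cut at about 18% in these data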;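 further: 100% = deltorphin B at 0.9 µM final and 0% = DMSO alone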
# * = called active by the depositor; nt = no result shown; ! = not confirmed by another sample.
SMILES,MC4R ag barr,A1 inh,NALP1 yeast inh,NLRP3 yeast inh,MC4R antagonist,Tb MetRS inh,MC4R barr conf,MOR DOR agonist
COc1ccc(S(=O)(=O)NC(=O)C2(C)CCN2C(=O)Cc2cccc3ccccc23)cc1 (stereo not drawn),-2,nt,nt,nt,2,0,nt,nt
N#Cc1ccc(-c2ccc(OCC(=O)NCC(=O)Nc3ccc(F)c(F)c3F)cc2)cc1,18*,-1,22,23,11,-1,0,8
O=C1/C(=C/c2ccc(F)cc2)SC(=S)N1Nc1ncc(C(F)(F)F)cc1Cl,9.9*,-1,30,9,2,-1,5,2
O=C(Nc1ccc2ccccc2c1)c1ccc(Cl)cc1Cl,12*,-5,12,4,16,1,2,5
Cc1cc(NC(=O)CN2C(=O)S/C(=C\c3ccccc3)C2=O)no1,26*,1,14,14,-3,0,4,9
Cc1c(C(=O)NCc2ccccc2C(F)(F)F)sc(=O)n1Cc1ccc2ccccc2c1,0,nt,nt,nt,15,0,nt,nt
COc1ccc(CCNC(=O)COc2ccc(-c3ccc(C#N)cc3)cc2)cc1,19*,0,19,9,1,-1,8,28*
Cc1ccc(S(=O)(=O)CCC(=O)OCC(=O)NCCc2ccccc2)cc1,-3,0,nt,11,-1,0,nt,nt
CCCCNc1c(-c2ccc(OC)c(Sc3ccc(OC)cc3)c2)nc2cnccn12,2,-1,nt,23,18,0,nt,nt
CC(c1ccccc1)c1nnc(NC(=O)Nc2ccccc2)s1 (stereo not drawn),7,0,4,-15,-6,4,nt,nt
COc1ccccc1C(=O)N/C(=C\c1cn(S(=O)(=O)N(C)C)c2ccccc12)C(=O)N1CCCC1,0,1,16,22,10,0,nt,nt
O=[N+]([O-])c1ccccc1S(=O)(=O)Nc1cccc(S(=O)(=O)N2CCCC2)c1,-1,2,nt,7,8,0,nt,nt
COc1ccccc1CNCC(O)Cn1c2ccccc2c2ccccc21 (stereo not drawn),10*,1,44,4,3,-1,21*,21*
O=C(/C=C/c1cc([N+](=O)[O-])ccc1OC(F)F)Nc1cccc(OC(F)F)c1,20*,1,16,2,-4,-1,1,7
CCOc1ccc(-c2nc3scc(-c4cccs4)c3c(=O)[nH]2)cc1,28*,-1,-7,8,-2,0,12*,2
O=C(c1ccccc1)C(CN1CCCCC1)c1ccccc1 (stereo not drawn),0,nt,nt,nt,3,0,nt,nt
Cc1c(C(=O)Nc2ccccn2)oc2ccccc12,0,1,0,1,-6,-1,nt,nt
COc1cc(NC(=O)CN2CCN(CC(=O)Nc3ccccc3OC)CC2)cc(OC)c1,-1,-1,7,10,9,-1,nt,nt
CCOC(=O)/C(=C\c1ccccc1)C(=O)c1cc(C(C)=O)c(Nc2ccccc2)s1,-1,-1,4,19,15,0,nt,nt
COc1ccc(-c2nc(NC(=O)c3n[nH]c(=O)c4ccccc34)sc2C)cc1,14*,6.7*,27,10,5,1,6,4
CCOC(=O)Cc1csc(NC(=O)c2sc3nc4cc(C)ccc4cc3c2N)n1,39*,-1,12,14,11,0,25*,2
Cc1cccnc1C(NC(=O)C1CCN(CCOc2ccc(Cl)cc2Cl)CC1)c1ccc(Cl)cc1 (stereo not drawn),34*,nt,nt,nt,3,0,17*,8
O=Nc1c2cc3ccccc3[nH]c-2c2ccccc12,10*,nt,nt,nt,-1,0,7,11
Cc1ccc(-c2c(C)c(-c3ccc(F)cc3)nc(N)c2C#N)o1,13*,0,-1,12,10,-1,1,10
COCCN1C(=O)CCC1(C)C(=O)Nc1ccc2ccccc2c1 (stereo not drawn),nt,nt,nt,nt,nt,-1,nt,nt
SMILES,MC4R ag barr,A1 inh,NALP1 yeast inh,NLRP3 yeast inh,MC4R antagonist,Tb MetRS inh,MC4R barr conf,MOR DOR agonist
CCOC(=O)c1c(C)[nH]c(C(=O)OCC(=O)N2CCc3ccccc32)c1C,-2,0,2,0,3,-2,nt,nt
C=CCn1c(=S)[nH]c2cc(C(=O)Nc3ccc(OC)c(OC)c3)ccc2c1=O,10*,0,4,10,1,0,-1,5
COc1cccc(C(=O)Nc2ccc(NC(=O)Cc3ccccc3)cc2)c1,2,1,-1,15,5,-1,nt,nt
COc1ccc(OC)c(NC(=O)c2cc(-c3cc(C)cc(C)c3O)n[nH]2)c1,20*,0,6,-10,9,0,1,6
COc1ccc(C(=O)Nc2cc(Cl)ccc2OC(=O)c2ccc(OC)cc2)cc1,14*,-7,19,7,16,0,2,2
O=C(NC1CCCCC1)c1nc(C2CCNCC2)oc1-c1ccccc1,nt,nt,nt,nt,nt,0,nt,nt
COc1ccc(-c2nc3cc(C)c(Br)c(C)n3c2CC(C)(C)C)cc1OC,nt,nt,nt,nt,nt,0,nt,nt
CCCC(C(=O)NC1CCCC1)N(Cc1ccc(OC)cc1)C(=O)c1snc(C(N)=O)c1N (stereo not drawn),-2,1,-16,22,5,0,nt,nt
COc1ccc(N2CC(NC(=O)c3ccc4ccccc4c3)CC2=O)cc1OC (stereo not drawn),-2,0,nt,-2,6,0,nt,nt
CCC(=O)Nc1sc(C(=O)Nc2ccccc2OC)c(C)c1C(=O)OC,11*,-1,21,11,5,-1,3,3
Cc1ccc2[nH]c(=O)c3cc(C(=O)N(CCCOC(C)C)Cc4ccco4)sc3c2c1,35*,-1,-6,-8,-3,0,34*,8
Cc1[nH]c2ccc(-c3nnc(SCC(=O)c4ccccc4F)o3)cc2c1C,10*,1,-13,15,16,1,1,4
O=C(NC(=S)Nc1ccccn1)c1ccc(-c2ccccc2)cc1,1,-11,11,48,7,0,nt,nt
Cc1cc(NC(=O)CSc2nc(-c3ccc(Cl)cc3)cs2)no1,18*,1,9,27,-3,0,8,8
O=C(CCCN1C(=O)/C(=C/c2cccs2)SC1=S)NNC(=O)c1ccccc1O,18*,1,22,15,-3,-1,2,4
